These results are taken from ChEMBL document CHEMBL5036324 (J Med Chem, 2021).

The nature of data set [1]: Acute toxicity in BALB/c mouse assessed as mortality at 120 mg/kg, ip administered as single dose. The format is organism-based. Particulars: in vivo.
Data set [2] has as its target T1, TLR7 and TLR8 (Homo sapiens) (UniProt Q9NYK1+Q9NR97). In words: Agonist activity at human TLR7/8 expressed in human PBMC cells assessed as induction of INFgamma production at 0.1 to 32 ug/ml incubated for 12 hrs by multiplexed immunoassay. To be noted: filed as agonist, dose 0.1-32 µg/ml. The format is cell-based. Put shortly:
(§1)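 Healthy-volunteer PBMCs from a single donor were isolated by Ficoll−Hypaque gradient and plated at 2.0 × 10⁶ cells/mL. They were stimulated for 12 h with escalating compound concentrations. Supernatants were assayed in duplicate on a 41-analyte magnetic bead cytokine/chemokine panel read by Luminex. EC_max is the concentration giving maximal cytokine induction.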

In data set [3] the target is T1, TLR7 and TLR8 (Homo sapiens). In words: Agonist activity at human TLR7/8 expressed in human PBMC cells assessed as induction of IL-6 production at 0.1 to 32 ug/ml incubated for 12 hrs by multiplexed immunoassay. The format is cell-based. Particulars: filed as agonist, dose 0.1-32 µg/ml. The procedure, abridged: as §1
Data set [4] is described as follows: Toxicity in BALB/c mouse implanted with mouse CT26 cells assessed as decrease in body weight at 25 ug, ip administered once a week in presence of anti-PD-1 antibodies for 23 days. Format: organism-based. To be noted: in vivo, 552 h, dose 25 µg, time 23 day. The procedure, abridged:
(§2)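 CT26 subcutaneous tumor-bearing BALB/c mice (n = 5) were treated from 100 mm³ tumor volume. TLR7/8 agonist was given ip once weekly, alone or with anti-PD-1 antibody (200 μg ip, twice weekly). Body weight was tracked over the treatment period and reported as mean ± SEM.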

Another data set addresses hERG (KCNH2) (Homo sapiens, UniProt Q12809). The data set is described as follows: Inhibition of hERG expressed in HEK293 cells at 10 uM relative to control. The format is cell-based. Particulars: HEK293 cells expressing hERG.
Data set [5] deals with CT26. In words: Antitumor activity against mouse CT26 cells implanted in BALB/c mouse assessed as tumor growth inhibition at 50 ug, ip administered once a week and measured every 3 days for 23 days relative to control. Format: functional. To be noted: dose 50 µg; time 23 day. The procedure, abridged:
(§3)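 Subcutaneous CT26 tumours were grown in BALB/c mice, with cells cultured in DMEM/10% FBS. At a mean tumour size of 100 mm³, mice were randomised (n = 5/group). Agonist was given ip once weekly; anti-PD-1 or IgG isotype was given ip at 200 μg twice weekly. Tumour volume (V = 1/2ab²) was measured every 3 days. Mice were euthanised at 2000 mm³.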

The test system of data set [6] is CT26. In words: Antitumor activity against mouse CT26 cells implanted in BALB/c mouse assessed as tumor growth inhibition at 50 ug, ip administered once a week in presence of anti-PD-1 antibodies and measured every 3 days for 23 days relative to control. Format: functional. To be noted: dose 50 µg; time 23 day. The procedure, abridged: as §3
Data set [7] addresses T1, TLR7 and TLR8 (Homo sapiens). The data set is described as follows: Agonist activity at human TLR7/8 expressed in human PBMC cells assessed as induction of IL-1beta production at 0.1 to 32 ug/ml incubated for 12 hrs by multiplexed immunoassay. Format: cell-based. To be noted: filed as agonist, dose 0.1-32 µg/ml. The procedure, abridged: as §1
In data set [8] the test system is CT26. In words: Antitumor activity against mouse CT26 cells implanted in BALB/c mouse assessed as tumor growth delay at 25 ug, ip administered once per week and measured every 3 days for 23 days. The format is functional, organism-based. To be noted: dose 25.0 µg, time 23.0 day. The procedure, abridged: as §3
Data set [9] is described as follows: Toxicity in BALB/c mouse implanted with mouse CT26 cells assessed as decrease in body weight at 25 ug, ip administered once a week for 23 days. The format is organism-based. Particulars: in vivo, 552 h, dose 25 µg, time 23 day. The procedure, abridged:
as §2

For data set [10], the system named is CT26. In words: Antitumor immunity against mouse CT26 cells implanted in BALB/c mouse assessed as increase in infiltration of CD8+ T cytotoxic lymphocytes at 25 ug, ip administered once a week with anti-PD-1 antibody for 23 days by flow cytometry analysis. To be noted: dose 25.0 µg, time 23.0 day. Format: functional, organism-based. The procedure, abridged:
(§4)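 CT26-bearing BALB/c mice (n = 5) were treated ip once weekly with agonist, alone or with anti-PD-1 (200 μg, twice weekly). Tumours were harvested 23 days after implantation, enzymatically and mechanically dissociated into single cells, and stained for surface markers plus intracellular FoxP3 after fixation/permeabilisation. Cells were gated within CD45⁺ for CD11c⁺ DCs, CD11b⁺F4/80⁺MHCII⁺ (M1), CD206⁺ (M2), CD3/CD4/CD8, and CD4⁺CD25⁺FoxP3⁺ Treg, then analysed by flow cytometry.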
In general terms: Flow cytometry measures light scatter and fluorescence of single cells or particles in a stream.

The nature of data set [11]: Acute toxicity in BALB/c mouse assessed as mortality at 100 mg/kg, ip administered as single dose. Format: organism-based. Particulars: in vivo.
The target in data set [12] is T1, TLR7 and TLR8 (Homo sapiens). In words: Agonist activity at human TLR7/8 expressed in human PBMC cells assessed as induction of IL-6 production by measuring concentration required to induce maximal response incubated for 12 hrs by multiplexed immunoassay. The format is cell-based. Particulars: filed as agonist. Put shortly: as §1
In data set [13] the test system is CT26. In words: Synergistic antitumor activity against mouse CT26 cells implanted in BALB/c mouse assessed as suppression of tumor growth at 12.5 ug, ip administered once a week in presence of anti-PD-1 antibodies and measured every 3 days for 23 days. The format is functional, organism-based. To be noted: dose 12.5 µg, time 23.0 day.
Data set [14] in a line: Subacute toxicity in BALB/c mouse assessed as body weight loss at 2.19 g, ip administered as single dose. Particulars: in vivo. The format is organism-based. Put shortly:
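Subacute study in BALB/c mice, with treated and control groups. Body weight was recorded every day. Spleens were weighed and photographed, and tissues were examined by H&E staining.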

The target of data set [15] is T1, TLR7 and TLR8 (Homo sapiens). In words: Agonist activity at human TLR7/8 expressed in human PBMC cells assessed as induction of G-CSF production by measuring concentration required to induce maximal response incubated for 12 hrs by multiplexed immunoassay. Particulars: filed as agonist. The format is cell-based. The procedure, abridged: as §1
For data set [16], the system named is CT26. In words: Antitumor activity against mouse CT26 cells implanted in BALB/c mouse assessed as tumor growth inhibition at 25 ug, ip administered once a week and measured every 3 days for 23 days relative to control. The format is functional. To be noted: dose 25 µg; time 23 day. Put shortly:
as §3

In data set [17] the test system is CT26. The data set is described as follows: Antitumor immunity against mouse CT26 cells implanted in BALB/c mouse assessed as increase in infiltration of CD4+ TH1 cells at 25 ug, ip administered once a week with anti-PD-1 antibody for 23 days by flow cytometry analysis. Format: functional, organism-based. Particulars: dose 25.0 µg, time 23.0 day. Put shortly: as §4

Data set [18] addresses T1, TLR7 and TLR8 (Homo sapiens). The data set is described as follows: Agonist activity at human TLR7/8 expressed in human PBMC cells assessed as induction of IL-10 production by measuring concentration required to induce maximal response incubated for 12 hrs by multiplexed immunoassay. The format is cell-based. Particulars: filed as agonist. The procedure, abridged: as §1

For data set [19] the target is unchanged. In words: Agonist activity at human TLR7/8 expressed in human PBMC cells assessed as induction of IP-10 production by measuring concentration required to induce maximal response incubated for 12 hrs by multiplexed immunoassay. The format is cell-based. Particulars: filed as agonist. Put shortly: as §1
For data set [20], the system named is CT26. The data set is described as follows: Antitumor immunity against mouse CT26 cells implanted in BALB/c mouse assessed as increase in M1 to M2 like TAM ratio at 25 ug, ip administered once a week with anti-PD-1 antibodies for 23 days by flow cytometry analysis. The format is functional, organism-based. To be noted: dose 25.0 µg, time 23.0 day. Put shortly:
as §4

Data set [21] in a line: Toxicity in BALB/c mouse implanted with mouse CT26 cells assessed as reduction in survival at 25 ug, ip administered once a week in presence of anti-PD-1 antibodies and measured 60 days post tumor implantation. To be noted: in vivo, 1440 h, dose 25 µg, time 60 day. Format: organism-based. Put shortly:
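Survival study in CT26-bearing BALB/c mice (n = 10 per group), treated from a tumor volume of 100 mm³. Dosing was 25 μg agonist ip once weekly plus anti-PD-1 antibody at 200 μg ip twice weekly; IgG isotype was the control. Mice were euthanized on signs of distress or at a total tumor size of 2000 mm³.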

Data set [22] addresses T1, TLR7 and TLR8 (Homo sapiens). The data set is described as follows: Agonist activity at human TLR7/8 expressed in human PBMC cells assessed as induction of IL-8 production by measuring concentration required to induce maximal response incubated for 12 hrs by multiplexed immunoassay. To be noted: filed as agonist. Format: cell-based. The procedure, abridged:
as §1

Activity calls are given as the source filed them. The rule behind the calls is not given here.

hERG (KCNH2), sequence (Q12809 whole entry): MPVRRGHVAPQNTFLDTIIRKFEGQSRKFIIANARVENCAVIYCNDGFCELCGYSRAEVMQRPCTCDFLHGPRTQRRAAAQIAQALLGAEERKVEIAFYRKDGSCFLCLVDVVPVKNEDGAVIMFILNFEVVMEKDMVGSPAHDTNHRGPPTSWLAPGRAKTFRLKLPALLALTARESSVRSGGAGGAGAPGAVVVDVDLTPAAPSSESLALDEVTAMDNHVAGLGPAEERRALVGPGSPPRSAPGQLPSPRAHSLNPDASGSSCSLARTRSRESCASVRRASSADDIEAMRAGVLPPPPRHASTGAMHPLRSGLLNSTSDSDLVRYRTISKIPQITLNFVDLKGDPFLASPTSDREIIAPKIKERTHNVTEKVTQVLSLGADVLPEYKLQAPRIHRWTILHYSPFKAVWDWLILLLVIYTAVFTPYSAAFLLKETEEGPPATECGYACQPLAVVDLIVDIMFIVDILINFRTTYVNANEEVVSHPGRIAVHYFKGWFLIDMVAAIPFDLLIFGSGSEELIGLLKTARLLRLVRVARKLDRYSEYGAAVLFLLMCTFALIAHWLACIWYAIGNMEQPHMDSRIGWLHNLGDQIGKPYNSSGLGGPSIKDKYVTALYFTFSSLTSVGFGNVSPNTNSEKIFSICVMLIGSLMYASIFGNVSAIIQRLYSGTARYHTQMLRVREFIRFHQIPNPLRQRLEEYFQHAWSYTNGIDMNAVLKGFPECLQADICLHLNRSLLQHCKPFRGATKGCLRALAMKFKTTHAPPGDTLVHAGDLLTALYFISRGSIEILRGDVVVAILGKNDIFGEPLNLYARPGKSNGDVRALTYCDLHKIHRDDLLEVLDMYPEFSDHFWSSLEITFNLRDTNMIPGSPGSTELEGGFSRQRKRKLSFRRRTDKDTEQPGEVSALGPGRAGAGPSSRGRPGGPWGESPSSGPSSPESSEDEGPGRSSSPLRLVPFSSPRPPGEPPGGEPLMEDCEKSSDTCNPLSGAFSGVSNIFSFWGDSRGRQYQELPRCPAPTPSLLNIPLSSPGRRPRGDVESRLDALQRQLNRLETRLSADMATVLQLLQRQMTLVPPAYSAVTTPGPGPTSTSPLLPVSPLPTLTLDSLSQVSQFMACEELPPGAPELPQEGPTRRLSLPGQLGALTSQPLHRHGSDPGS

For `COCCNc1nc(N)nc2ccc(Cc3ccc(CN(C)C)cc3)nc12`, the Activity result in [1] is reported as “Toxic”; in [4], “Non-Toxic”; in data set [9], “Non-Toxic”. Further, the outcome (in data set [2]; in data set [3]; in [7]; with CT26 [8]) was Active. On hERG (KCNH2), this compound registered an inhibition at 10 µM of 14.8%. The TGI worked out at 82.8% in the data set with CT26 [5] and 88.9% with CT26 [6].

Regarding `CCCCNc1nc(N)nc2ccc(Cc3ccc(CN(C)C)cc3)nc12`, the result in the data set with CT26 [10], with CT26 [13], in the data set on CT26 [17] and in the data set on CT26 [20] was Active. For the same compound, the values for the Activity entry in [11], in [14] and in data set [21] were “Toxic”, “Toxic” and “Non-Toxic”, respectively. The compound also gave an inhibition at 10 µM against hERG (KCNH2) of 89.3%. Moreover, the ECmax in data set [12], in data set [15], in data set [18], in data set [19] and in [22] was 0.1 µg/mL in each case. For the same compound, in the data set on CT26 [16], the TGI is greater than 96.5%.

The term inhibition denotes the relative decrease from the control value, in per cent. Usually TGI stands for how far tumour growth fell short of that in controls.
